Measurements gathered from unrelated publications.
Each line is one published result; the experiments were not run side by side.

CCOC(=O)[C@@]12C[C@@H]1[C@@H](n1ccc3c(NC)nc(C#Cc4ccc(Cl)s4)nc31)[C@H](O)[C@@H]2O — half-life (male Sprague-Dawley rat; plasma; oral; 3 mg/kg): 93 min
CCc1cc(OC)c2nccc(N3CCc4c(cc(Cn5ccnc5)cc4-c4cn(C)nc4C(F)(F)F)C3=O)c2c1 — half-life (male Sprague-Dawley rat; plasma; intravenous; 3 mg/kg): 60 min
Cc1noc(-c2cc3cc(-c4nc(C(=O)NCc5ccncc5)[nH]c4C)ccc3[nH]2)n1 — half-life (Sprague-Dawley rat; plasma; intravenous; 1 mg/kg): 108 min
CNCc1cc(-c2ccccc2F)n(S(=O)(=O)c2cccnc2)c1 — half-life (Sprague-Dawley rat; plasma; oral; 10 mg/kg): 77.4 min
COc1nc(-c2cc(C)c(N[C@@H](C)c3cc(F)cc(F)c3)nn2)ccc1-n1cnc(C)c1 — half-life (male Sprague-Dawley rat; plasma; intravenous; 1 mg/kg; single dose): 186 min
Oc1c(-n2ccnn2)cnn1-c1cc(N2CCOCC2)ncn1 — half-life (male rat; plasma; oral; 5 mg/kg): 180 min
O=C(Nc1cc(F)c(F)c(F)c1)c1ccc(F)c(S(=O)(=O)NCc2cccc(B(O)O)c2)c1 — half-life (male Sprague-Dawley rat; plasma; intravenous; 2 mg/kg): 56.4 min
O=C(Nc1ccc(C(F)(F)F)cc1F)N1CCC(Cc2cccc(Oc3ccc(C(F)(F)F)cn3)c2)CC1 — half-life (male Sprague-Dawley rat; blood; oral; 1 mg/kg): 348 min
N#Cc1ccc(Nc2nc(N)cc(Oc3c(F)cc(-c4ccc(C#N)cc4)cc3F)n2)cc1 — half-life (Sprague-Dawley rat; plasma; intravenous; 1 mg/kg): 75 min
C=CC(=O)Nc1cc(Nc2nccc(Nc3cc(Cl)c(F)cc3C(C)(C)O)n2)c(OC)cc1N1CC[C@@H](N(C)C)C1 — half-life (Wistar rat; plasma; intravenous; 3 mg/kg): 382 min
CCc1cc(C(=O)NC)c2nccc(N3CCc4c(cc(Cn5ccnc5)cc4-c4cn(C)nc4C(F)(F)F)C3=O)c2c1 — half-life (male Sprague-Dawley rat; plasma; oral; 100 mg/kg; single dose): 234 min
CCc1nc(C(N)=O)c(Nc2ccc(N3CCC(N4CCN(C)CC4)CC3)c(OC)c2)nc1NC1CCOCC1 — half-life (male Sprague-Dawley rat; plasma; oral; 10 mg/kg): 860 min
Cc1cnc(N2CC3(CCOCC3)C2)c(C(=O)Nc2ccc(C(=O)N3CCc4cc(C(=O)Nc5c(C)cccc5F)sc4-c4ccccc43)cc2)c1 — half-life (rat; plasma; intravenous; 0.1 mg/kg; single dose): ~138 min
COc1ccc2c(=O)n(C)c(-c3ccccc3)nc2c1 — half-life (male Sprague-Dawley rat; plasma; intravenous; 2 mg/kg): 49.8 min
COc1ccc(C(C)=O)c(O)c1 — half-life (male Sprague-Dawley rat; plasma; oral; 100 mg/kg): 202 min
COc1ccc2c(Cc3ccccc3F)c3[n+](cc2c1OC)CCc1cc2c(cc1-3)OCO2.[Br-] — half-life (rat; plasma; intravenous; 5 mg/kg): 96.6 min
Oc1c(Br)cc(Cl)c2cccnc12 — half-life (Sprague-Dawley rat; plasma; oral; 20 mg/kg): 336 min
N#Cc1[nH]nnc1-c1cccc(OCc2cc(C(F)(F)F)ccc2C(F)(F)F)c1 — half-life (male Sprague-Dawley rat; plasma; oral; 10 mg/kg): 234 min
C#Cc1cccc(Nc2ncnc3cc(OCCOC)c(OCCOC)cc23)c1 — half-life (male Sprague-Dawley rat; plasma; oral; 12 mg/kg; single dose): 135 min
COc1ccc2c(Cc3ccccc3F)c3n(c(=O)c2c1OC)CCc1cc2c(cc1-3)OCO2 — half-life (rat; plasma; oral; 5 mg/kg): 1070 min
COc1cc2c3c(n(CCCN4CCOCC4)c(=O)c2cc1OC)-c1cc2c(cc1C3=O)OCO2 — half-life (female Fischer 344 rat; plasma; intravenous; 24 mg/m²; single dose): 276 min
Cc1c(-c2ccccc2)cccc1N1C(=O)c2cc(CN[C@H](C(=O)O)C(C)O)c(OCc3cccc(C#N)c3)cc2C1=O (stereo partly drawn) — half-life (Sprague-Dawley rat; plasma; intravenous; 5 mg/kg): 386 min
N#Cc1[nH]nnc1-c1cccc(-c2cc(F)cc(C(F)(F)F)c2)c1 — half-life (male Sprague-Dawley rat; plasma; oral; 10 mg/kg): 156 min
COCCOC(=O)C1=C(C)NC(C)=C(C(=O)OC(C)C)C1c1cccc([N+](=O)[O-])c1 (stereo not drawn) — half-life (male Sprague-Dawley rat; plasma; oral; 12 mg/kg): 450 min
